The target of assay [1] is Human immunodeficiency virus type 1 integrase (Human immunodeficiency virus 1, UniProt Q7ZJM1). Kind of assay: Inhibition of HIV1 recombinant integrase by electrochemiluminescent-based high-throughput strand transfer assay. In a few lines:
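Biotinylated, 3′-end-preprocessed donor DNA incubated 30 min at 37°C with 250 nM recombinant integrase; compound added, strand transfer started with ruthenium-labeled duplex target DNA, 60 min at 37°C; electrochemiluminescence read. IC50 as mean ± SD of ≥3 independent experiments, or single experiment where footnoted.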

A short description of assay [2]: Inhibition of HIV1 RNase H by FRET high-throughput assay. Further details: species or system Human immunodeficiency virus 1. In a few lines: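 3′-fluorescein/5′-DABCYL RNA/DNA hybrid (0.16 nM) preincubated with compound; reaction started with 7.5 nM HIV-1 RNase H, 30 min at room temperature, EDTA quench, fluorescence intensity read. IC50 as mean ± SD of ≥3 independent experiments, or single experiment where footnoted.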

The test system of assay [3] is Human immunodeficiency virus 1. Kind of assay: Selectivity, ratio of IC50 for HIV1 RNase H to IC50 for HIV1 recombinant integrase. In a few lines: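 Ratio of the IC50s from two assays run on the same compounds. Integrase: a biotinylated 3′-preprocessed donor DNA was preincubated 30 min at 37°C with 250 nM recombinant HIV-1 integrase. Compound was then added, ruthenium-labelled target DNA started strand transfer, 60 min at 37°C, electrochemiluminescent read-out. RNase H: 0.16 nM 3′-fluorescein/5′-DABCYL RNA/DNA hybrid with 7.5 nM enzyme, 30 min at room temperature, EDTA quench, FRET fluorescence.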

Assay [4] deals with Human immunodeficiency virus 1. The assay can be described thus: Selectivity, ratio of IC50 for HIV1 recombinant integrase to IC50 for HIV1 RNase H.
Assay [5] has as its target Human immunodeficiency virus type 1 integrase (Human immunodeficiency virus 1) (UniProt Q7ZJM1). Kind of assay: Selectivity for inhibition of HIV1 recombinant integrase strand transfer activity over 3'-end processing.

Molecules are shown by their SMILES. Some results are limits rather than exact numbers.

This note sets out measurements from ChEMBL document CHEMBL1151461, “Madurahydroxylactone derivatives as dual inhibitors of human immunodeficiency virus type 1 integrase and RNase H” (Antimicrob Agents Chemother, 2008).

Sequence of Human immunodeficiency virus type 1 integrase (Q7ZJM1 whole entry): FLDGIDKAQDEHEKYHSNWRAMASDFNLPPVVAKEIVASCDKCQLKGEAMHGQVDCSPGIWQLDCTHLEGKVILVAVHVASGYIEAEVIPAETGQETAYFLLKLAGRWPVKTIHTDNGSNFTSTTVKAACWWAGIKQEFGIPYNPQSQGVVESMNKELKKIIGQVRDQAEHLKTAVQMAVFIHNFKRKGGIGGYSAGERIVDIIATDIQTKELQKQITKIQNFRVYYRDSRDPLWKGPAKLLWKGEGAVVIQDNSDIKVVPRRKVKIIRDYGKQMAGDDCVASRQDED
Sequence of Human immunodeficiency virus type 1 integrase (Human immunodeficiency virus 1) (Q7ZJM1 as listed by the source): as the sequence (Q7ZJM1 whole entry) above

Broadly, the IC50 is the concentration that inhibits the measured activity by half. As to `CCCn1ncc2cc3c(c(O)c2c1=O)-c1c(O)c2c(c(OC)c1CC3)C(=O)c1c(cc(OC(=O)OC)c(C)c1OC(C)=O)C2=O`, the IC50 was over 333 µM in assay [1] and 8.98 µM in assay [2].

Turning to `COc1c2c(c(O)c3c1C(=O)c1c(cc(O)c(C)c1O)C3=O)-c1c(cc3cnn(C(=N)N)c(=O)c3c1O)CC2`, the 50% inhibitory concentration (IC50) is 3.02 µM in assay [1] and 5.28 µM in assay [2].

Take `COc1c2c(c(O)c3c1C(=O)c1c(cc(O)c(C)c1O)C3=O)-c1c(cc(/C=N/NS(=O)(=O)c3ccc(C)cc3)c(C(=O)O)c1O)CC2`: the concentration for half-maximal inhibition (IC50) came to 22 µM in assay [1] and 5.88 µM in assay [2].

On to `COc1c2c(c(O)c3c1C(=O)c1c(cc(O)c(C)c1O)C3=O)-c1c(cc(/C=N/C34CC5CC(CC(C5)C3)C4)c(C(=O)O)c1O)CC2`, for which the figures for the 50% inhibitory concentration (IC50) in assay [1] and in assay [2] were 37 µM and 9.41 µM, respectively.

In the case of `COc1c2c(c(O)c3c1C(=O)c1c(cc(O)c(C)c1O)C3=O)-c1c(cc(/C=N/NC(=O)c3ccccc3)c(C(=O)O)c1O)CC2`, the half-inhibitory concentration (IC50) worked out at 14.6 µM in assay [1] and 3.1 µM in assay [2].

Regarding `CCCn1ncc2cc3c(c(O)c2c1=O)-c1c(O)c2c(c(OC)c1CC3)C(=O)c1c(cc(O)c(C)c1O)C2=O`, the IC50 came out at 6.34 µM in assay [1] and 8.96 µM in assay [2].

As to `COc1c2c(c(OCc3ccccc3)c3c1C(=O)c1c(cc(OCc4ccccc4)c(C)c1OCc1ccccc1)C3=O)-c1c(cc3cnn(CC(=O)O)c(=O)c3c1OCc1ccccc1)CC2`, the IC50 in assay [1] was 106 µM; in assay [2] it was 22.4 µM.

Consider `COc1c2c(c(O)c3c1C(=O)c1c(cc(O)c(C)c1O)C3=O)-c1c(cc3c(c1O)C(=O)N1CCCNC31)CC2` (centres undefined), for which the half-inhibitory concentration (IC50) in assay [1] worked out at 56 µM; in assay [2] it was 7.16 µM.

Regarding `COc1c2c(c(O)c3c1C(=O)c1c(cc(O)c(C)c1O)C3=O)-c1c(cc3c(c1O)C(=O)N1c4ccccc4SC31)CC2` (centres undefined), the values for the concentration for half-maximal inhibition (IC50) in assay [1] and in assay [2] were 96 µM and 0.31 µM, respectively. Moreover, the Ratio IC50 in assay [3] amounted to 100; in assay [4], 10.

In the case of `COc1c2c(c(O)c3c1C(=O)c1c(cc(O)c(C)c1O)C3=O)-c1c(cc3c(c1O)C(=O)N1C(C(=O)O)CSC31)CC2` (centres undefined), the 50% inhibitory concentration (IC50) was 20 µM in assay [1] and 15.7 µM in assay [2].

On to `COc1c2c(c(O)c3c1C(=O)c1c(cc(O)c(C)c1O)C3=O)-c1c(cc(/C=N/NC(C)(C)C)c(C(=O)O)c1O)CC2`, for which the IC50 was determined as 122 µM in assay [1] and 0.69 µM in assay [2]. In addition, in assay [4], the Ratio IC50 was over 100.

For the compound `COc1c2c(c(O)c3c1C(=O)c1c(cc(O)c(C)c1O)C3=O)-c1c(cc(C(=O)O)c(C(=O)O)c1O)CC2`, the values for the IC50 in assay [1] and in assay [2] were 13.2 µM and 3.48 µM, respectively.

For the compound `COc1c2c(c(O)c3c1C(=O)c1c(cc(O)c(C)c1O)C3=O)-c1c(cc3cnn(CCOC(C)=O)c(=O)c3c1O)CC2`, the IC50 in assay [1] was 6.28 µM; in assay [2], 8.63 µM.

In the case of `COc1c2c(c(OC(C)=O)c3c1C(=O)c1c(cc(OC(C)=O)c(C)c1OC(C)=O)C3=O)-c1c(cc3cnn(-c4ccccc4)c(=O)c3c1OC(C)=O)CC2`, the values for the IC50 in assay [1] and in assay [2] were over 333 µM and 3.14 µM, respectively. Moreover, the Ratio IC50 in assay [4] is 100.

With `COc1c2c(c(O)c3c1C(=O)c1c(cc(O)c(C)c1O)C3=O)-c1c(cc(/C=N/NC(=N)N)c(C(=O)O)c1O)CC2`, the half-inhibitory concentration (IC50) in assay [1] turned out to be 3.15 µM; in assay [2], 5.65 µM.

With `COc1c2c(c(O)c3c1C(=O)c1c(cc(O)c(C)c1O)C3=O)-c1c(cc3cnn(-c4ccc(C(=O)O)cc4)c(=O)c3c1O)CC2`, the results for the concentration for half-maximal inhibition (IC50) in assay [1] and in assay [2] were 3.45 µM and 9.11 µM, respectively.

As to `COc1c2c(c(O)c3c1C(=O)c1c(cc(O)c(C)c1O)C3=O)-c1c(cc3cnn(CC(=O)O)c(=O)c3c1O)CC2`, the IC50 turned out to be 4.62 µM in assay [1] and 10.2 µM in assay [2].

Consider `COc1c2c(c(O)c3c1C(=O)c1c(cc(O)c(C)c1O)C3=O)-c1c(cc(C3NCc4ccccc4N3)c(C(=O)O)c1O)CC2` (centres undefined), for which the IC50 in assay [1] is 40 µM; in assay [2], 5.86 µM.

For `COc1c2c(c(O)c3c1C(=O)c1c(cc(O)c(C)c1O)C3=O)-c1c(cc(/C=N/Nc3ccc([N+](=O)[O-])cc3)c(C(=O)O)c1O)CC2`, the half-maximal inhibitory concentration (IC50) turned out to be 2.2 µM in assay [1] and 14 µM in assay [2].

Regarding `COc1c2c(c(O)c3c1C(=O)c1c(cc(O)c(C)c1O)C3=O)-c1c(cc3cnn(-c4ccccc4)c(=O)c3c1O)CC2`, the concentration for half-maximal inhibition (IC50) in assay [1] turned out to be 0.41 µM; in assay [2] it was 2.58 µM. In addition, the Ratio IC50 in assay [3] stood at 100. Besides, the fold change (FC) in assay [5] was 20.

For the compound `CCCn1ncc2cc3c(c(OC(C)=O)c2c1=O)-c1c(c(OC)c2c(c1OC(C)=O)C(=O)c1cc(OC(C)=O)c(C)c(OC(C)=O)c1C2=O)CC3`, the IC50 in assay [1] was over 333 µM; in assay [2] it was 10.5 µM.

Turning to `CO/N=C/c1cc2c(c(O)c1C(=O)O)-c1c(O)c3c(c(OC)c1CC2)C(=O)c1c(cc(O)c(C)c1O)C3=O`, the concentration for half-maximal inhibition (IC50) in assay [1] was found to be 12.5 µM; in assay [2], 10.1 µM.

Take `COC(=O)Oc1cc2c(c(O)c1C)C(=O)c1c(OC)c3c(c(O)c1C2=O)-c1c(cc2cnn(-c4ccccc4)c(=O)c2c1O)CC3`: the figures for the half-inhibitory concentration (IC50) in assay [1] and in assay [2] were 200 µM and 1.43 µM, respectively. In assay [4], the Ratio IC50 was determined as 100.

`COc1c2c(c(O)c3c1C(=O)c1c(cc(O)c(C)c1O)C3=O)-c1c(cc3c(c1O)C(=O)N1c4ccccc4CNC31)CC2` (centres undefined): the half-inhibitory concentration (IC50) in assay [1] was found to be 108 µM; in assay [2] it was 0.78 µM. Besides, the Ratio IC50 in assay [4] was determined as 100.

With `COc1c2c(c(O)c3c1C(=O)c1c(cc(O)c(C)c1O)C3=O)-c1c(cc3cn[nH]c(=O)c3c1O)CC2`, the half-maximal inhibitory concentration (IC50) in assay [1] and in assay [2] was 4.06 µM throughout.

Take `COc1c2c(c(O)c3c1C(=O)c1c(cc(O)c(C)c1O)C3=O)-c1c(cc(/C=N/NC(=O)c3ccccc3O)c(C(=O)O)c1O)CC2`: the IC50 in assay [1] came to 6.09 µM; in assay [2], 3.54 µM.

In the case of `CCOC(=O)Cn1ncc2cc3c(c(O)c2c1=O)-c1c(O)c2c(c(OC)c1CC3)C(=O)c1c(cc(O)c(C)c1O)C2=O`, the half-inhibitory concentration (IC50) in assay [1] worked out at 2.67 µM; in assay [2], 2.11 µM.

Turning to `COc1c2c(c(O)c3c1C(=O)c1c(cc(O)c(C)c1O)C3=O)-c1c(cc3c(c1O)C(=O)N(N(C)C)C3O)CC2` (centres undefined), the IC50 in assay [1] worked out at 7.7 µM; in assay [2], 6.97 µM.
